Data set [1] in a line: Clearance in mouse liver microsomes at 1 uM incubated for 10 mins by LC-MS/MS method. In kind it is ADME, Microsome. The method in brief: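 Liver microsomes (human or mouse, 0.5 mg/mL) in 100 mM potassium phosphate pH 7.4 with 1 μM compound, prewarmed 10 min at 37 °C, started with NADPH (10 mM); stopped at 0, 3, 6, 9, 15, 30 min with ice-cold methanol containing tolbutamide internal standard; LC-MS/MS. Hepatic clearance (mL/min/kg) calculated from intrinsic clearance.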
For orientation: Liver microsomes are vesicles of endoplasmic reticulum, rich in cytochrome P450 enzymes.

Data set [2] can be described thus: Half life in BALB/C mouse at 10 mg/kg, po or 2 mg/kg, iv by LC-MS/MS method. The data set is classed as ADME, organism-based. The following applies: BALB/C, in vivo. The essentials:
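Female-unspecified BALB/C nude mice (15−20 g, N = 16 per arm); iv bolus 2 mg/kg in 5% DMSO/40% PEG400/55% saline and/or oral gavage 10 mg/kg as 0.445% microcrystalline cellulose microsuspension. Blood sampled at nine (iv) or eight (po) time points into sodium heparin tubes; plasma by LC-MS/MS; noncompartmental analysis.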

The target in data set [3] is Voltage-gated inwardly rectifying potassium channel KCNH2 (Homo sapiens, UniProt Q12809). The data set is described as follows: Inhibition of human ERG expressed in CHO cells by patch clamp method. In kind it is cell-based.
Sequence of Voltage-gated inwardly rectifying potassium channel KCNH2 (Q12809 whole entry): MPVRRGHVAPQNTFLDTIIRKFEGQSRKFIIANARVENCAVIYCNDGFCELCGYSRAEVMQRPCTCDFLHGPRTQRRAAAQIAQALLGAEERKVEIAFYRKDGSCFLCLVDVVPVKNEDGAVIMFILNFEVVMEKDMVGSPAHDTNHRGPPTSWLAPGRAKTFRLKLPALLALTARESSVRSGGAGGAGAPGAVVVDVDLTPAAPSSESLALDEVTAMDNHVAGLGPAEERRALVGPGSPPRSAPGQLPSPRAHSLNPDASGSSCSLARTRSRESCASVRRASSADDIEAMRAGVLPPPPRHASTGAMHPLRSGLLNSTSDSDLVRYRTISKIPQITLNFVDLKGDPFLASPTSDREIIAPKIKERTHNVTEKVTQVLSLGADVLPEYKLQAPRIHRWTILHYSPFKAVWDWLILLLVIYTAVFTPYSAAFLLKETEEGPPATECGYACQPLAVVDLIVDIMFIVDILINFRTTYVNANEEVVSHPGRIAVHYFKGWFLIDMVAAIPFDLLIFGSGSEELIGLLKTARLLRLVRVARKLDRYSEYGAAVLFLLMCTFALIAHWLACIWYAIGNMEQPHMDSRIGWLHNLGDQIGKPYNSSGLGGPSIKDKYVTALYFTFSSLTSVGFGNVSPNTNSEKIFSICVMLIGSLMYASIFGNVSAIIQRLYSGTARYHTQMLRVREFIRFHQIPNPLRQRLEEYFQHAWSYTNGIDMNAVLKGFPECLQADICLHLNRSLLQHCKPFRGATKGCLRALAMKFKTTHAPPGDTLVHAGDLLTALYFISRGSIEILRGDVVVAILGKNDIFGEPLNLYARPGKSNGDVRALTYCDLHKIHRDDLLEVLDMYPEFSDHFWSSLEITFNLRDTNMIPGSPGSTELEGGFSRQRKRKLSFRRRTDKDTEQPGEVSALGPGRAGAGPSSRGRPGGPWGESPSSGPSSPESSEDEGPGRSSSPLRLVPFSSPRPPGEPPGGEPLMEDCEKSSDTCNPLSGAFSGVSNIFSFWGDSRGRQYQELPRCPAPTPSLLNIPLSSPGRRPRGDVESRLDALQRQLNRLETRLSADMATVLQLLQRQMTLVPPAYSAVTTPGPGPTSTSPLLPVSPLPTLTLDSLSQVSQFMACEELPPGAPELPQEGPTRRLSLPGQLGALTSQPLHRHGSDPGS
For data set [4], the system named is Mus musculus. As to the kind of experiment: Down-regulation of CFLAR gene expression in human hepatocellular carcinoma patient tumor xenografted in BALB/C mouse at 100 mg/kg, po administered every other day for 4 weeks by […]. In kind it is functional, organism-based. Further details: dose 100 mg/kg. The method in brief: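 Patient-derived HCC xenografts dosed 100 mpk Q2D PO; tumor total RNA (TRIzol, DNase I treated, column-purified) run on a customized 22-gene qRT-PCR array; ΔCt against mean of GAPDH and β-glucuronidase, fold-change relative to day 0 (pre-treatment).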
In general terms: In xenograft studies the graft and the host belong to different species.

Data set [5] has as its system Mus musculus. The data set is described as follows: Up-regulation of SDC2 gene expression in human hepatocellular carcinoma patient tumor xenografted in BALB/C mouse at 100 mg/kg, po administered every other day for 4 weeks by […]. On the set-up: dose 100 mg/kg. In kind it is functional, organism-based. The essentials: (§1)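 Patient HCC tumor fragments (3 × 3 × 3 mm3) implanted subcutaneously in female BALB/c nu/nu mice; at ~200 (150−250) mm3 dosed orally Q2D 100 mpk in 15% Kleptose pH 4.5 tartaric buffer for about four weeks. Tumor RNA (TRIzol, DNase I) run on 22-gene qRT-PCR array, normalized to GAPDH/β-glucuronidase by ΔCt, fold change versus day 0.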

Data set [6] relates to Mus musculus. As to the kind of experiment: Up-regulation of TIMP3 gene expression in human hepatocellular carcinoma patient tumor xenografted in BALB/C mouse at 100 mg/kg, po administered every other day for 4 weeks by […]. In kind it is functional, organism-based. Further details: dose 100 mg/kg. The method in brief: as §1
The test system of data set [7] is Mus musculus. As to the kind of experiment: Up-regulation of IGFBP3 gene expression in human hepatocellular carcinoma patient tumor xenografted in BALB/C mouse at 100 mg/kg, po administered every other day for 4 weeks by […]. In kind it is functional, organism-based. On the set-up: dose 100 mg/kg. The essentials: as §1
Data set [8] has as its system SGC-7901. As to the kind of experiment: Inhibition of Class 1 histone deacetylase in human SGC7901 cells assessed as histone H3 acetylation at 0.6 to 5 uM incubated for 24 hrs by Western blot method. The data set is classed as cell-based. The method in brief: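 SGC-7901 cells (1 × 10^6) seeded overnight, treated 24 h at indicated concentrations; lysed on ice with protease inhibitor, 15 000 g supernatant; 30 μg protein by SDS-PAGE, nitrocellulose, antibody probing for acetylated histone H3 and p21, ECL detection.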
Background: A western blot detects proteins with antibodies after separation by electrophoresis.

The subject of data set [9] is Mus musculus. As to the kind of experiment: Inhibition of Class 1 histone deacetylase in treatment responding human hepatocellular carcinoma patient tumor xenografted in BALB/C mouse assessed as induction of histone H3 acetylation at 100 mg/kg, po administered every other day for 4 weeks by immunohistochemistry. The data set is classed as functional, organism-based. On the set-up: dose 100 mg/kg. The method in brief: (§2)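 Patient-derived HCC xenografts in female nude mice given 100 mpk Q2D PO (15% Kleptose, pH 4.5 tartaric buffer); single dose on last day, tumors harvested 0 to 24 h post-dose. Paraffin sections, citrate pH 6.0 antigen retrieval, anti-Ac-H3 (Lys9) 1:200 overnight 4 °C, HRP/DAB; scored 0−3 independently by two pathologists.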

Data set [10] relates to Mus musculus. The data set is described as follows: Up-regulation of CACNA1G gene expression in human hepatocellular carcinoma patient tumor xenografted in BALB/C mouse at 100 mg/kg, po administered every other day for 4 weeks by […]. The data set is classed as functional, organism-based. On the set-up: dose 100 mg/kg. The essentials:
as §1

Data set [11] has as its system Mus musculus. The data set is described as follows: Inhibition of Class 1 histone deacetylase in treatment non-responding human hepatocellular carcinoma patient tumor xenografted in BALB/C mouse assessed as induction of histone H3 acetylation at 100 mg/kg, po administered every other day for 4 weeks by immunohistochemistry. The data set is classed as functional, organism-based. On the set-up: dose 100 mg/kg. The essentials:
as §2

The subject of data set [12] is Mus musculus. As to the kind of experiment: Up-regulation of THBS1 gene expression in human hepatocellular carcinoma patient tumor xenografted in BALB/C mouse at 100 mg/kg, po administered every other day for 4 weeks by […]. The data set is classed as functional, organism-based. Further details: dose 100 mg/kg. The method in brief: as §1
Data set [13] concerns Mus musculus. The data set is described as follows: Up-regulation of CDKN2B gene expression in human hepatocellular carcinoma patient tumor xenografted in BALB/C mouse at 100 mg/kg, po administered every other day for 4 weeks by […]. In kind it is functional, organism-based. Further details: dose 100 mg/kg. The method in brief:
as §1

Data set [14] deals with Homo sapiens. The data set is described as follows: Antitumor activity against treatment non-responding human hepatocellular carcinoma patient tumor xenografted in BALB/C mouse assessed as tumor growth inhibition at 100 mg/kg, po administered every other day for 4 weeks. In kind it is functional, organism-based. Further details: dose 100 mg/kg. The method in brief:
(§3)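 Tumor fragments (3×3×3 mm3) from HCC patients implanted subcutaneously in right flank of female BALB/c nu/nu mice (6−7 weeks). At about 200 (150−250) mm3, randomized (n = 10 per arm); Q2D PO 100 mpk in 15% Kleptose pH 4.5 tartaric buffer, about four weeks; caliper tumor volume three times weekly.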

Data set [15] concerns SK-HEP1. The data set is classed as functional, Homo sapiens.
The nature of data set [16]: Solubility in 50 mM phosphate buffer at pH 6.5 by HPLC method. The data set is classed as physicochemical. The essentials: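 10 mM DMSO stock dried, residue redissolved in 50 mM phosphate buffer pH 6.5, stirred 1 h and shaken 2 h, left overnight, filtered and analysed by HPLC against calibration standards of 50−500 μM diluted from the DMSO stock.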
The test system of data set [17] is Mus musculus. The data set is described as follows: Oral bioavailability in BALB/C mouse at 10 mg/kg by LC-MS/MS method. The data set is classed as ADME, organism-based. Particulars: in vivo. The method in brief: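 Bioavailability from single-dose iv (2 mg/kg, 5% DMSO/40% PEG400/55% saline) and oral gavage (10 mg/kg, 0.445% microcrystalline cellulose microsuspension) studies in BALB/C nude mice (N = 16 per arm); plasma at eight (po) or nine (iv) time points, LC-MS/MS, noncompartmental analysis.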

A short description of data set [18]: Antitumor activity against treatment responding human hepatocellular carcinoma patient tumor xenografted in BALB/C mouse assessed as tumor growth inhibition at 100 mg/kg, po administered every other day for 4 weeks. In kind it is functional. Particulars: 672 h, read-out: TGI. The essentials:
as §3

In data set [19] the test system is Mus musculus. The data set is described as follows: Tmax in BALB/C mouse at 10 mg/kg, po or 2 mg/kg, iv by LC-MS/MS method. The data set is classed as ADME, organism-based. Particulars: in vivo. The essentials: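 Single-dose PK: iv bolus 2 mg/kg in 5% DMSO/40% PEG400/55% saline and/or oral gavage 10 mg/kg as 0.445% microcrystalline cellulose microsuspension; BALB/C nude mice (15−20 g, N = 16 per arm) or male Sprague−Dawley rats (250 ± 20 g, N = 3). Blood at eight (po) or nine (iv) time points into sodium heparin, plasma by LC-MS/MS, noncompartmental analysis.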

The subject of data set [20] is BGC-823. The data set is classed as functional, Homo sapiens.
Data set [21] deals with SMMC-7721. In kind it is functional, Homo sapiens.

Converted amounts (≈) assume the structure as drawn. The source made the active and inactive calls.

Usually half-life stands for the time needed for the level to fall by half in the phase considered. A high value points to slow loss. Usually IC50 stands for the midpoint of a concentration-inhibition curve. Lower therefore signals greater potency in that assay. For the molecule `CN1C[C@H](C(=O)Nc2ccc(Cl)cc2)[C@@H](c2ccc(/C=C/C(=O)Nc3ccccc3N)cc2F)C1` (racemic), the CLhep predicted at 1 µM in data set [1] is 36 mL/min/kg. This molecule also showed a half-life in data set [2] of 3.4 h. Half-maximal inhibition in [3] (IC50) required 7 µM.
In the case of `CN1C[C@H](C(=O)Nc2ccc(Cl)cc2)[C@@H](c2ccc(/C=C/C(=O)Nc3ccccc3N)cc2)C1` [listing 1 of 2 here], the result in data set [4], in [5], in data set [6], in data set [7], in data set [10] and in [12] was Active. Also, in data set [13], the result was Active. For the same molecule, the inhibition entry in data set [8] is “Dose-dependent effect”. The inhibition result in [9] was “Active”. For the same molecule, the inhibition result in data set [11] was “inactive”. Moreover, the TGI entry in data set [14] is “inactive”.
`CN1C[C@@H](C(=O)Nc2ccc(Cl)cc2)[C@H](c2ccc(/C=C/C(=O)Nc3ccccc3N)cc2)C1` showed a half-life in [2] of 6.2 h.
What is called solubility is the concentration that dissolves in the medium under given conditions. Read a high solubility as a readily soluble substance. Usually Tmax stands for the time from dosing to the highest level. `CN1C[C@H](C(=O)Nc2ccc(Cl)cc2)[C@@H](c2ccc(/C=C/C(=O)Nc3ccccc3N)cc2)C1` [listing 2 of 2 here]: the GI90 in [15] is 2.5 µM; in [20], 2.2 µM; in [21] it was 1.9 µM. Besides, the solubility in [16] turned out to be 136 µg/mL (≈ 286 µM). In addition, in data set [17], the F turned out to be 100%. In addition, the inhibition in vivo at 100 mg/kg in data set [18] is 50%. Moreover, the time of peak concentration (Tmax) in data set [19] is 0.25 h.

Source of the values: ChEMBL document CHEMBL2177000, “Pharmacokinetic optimization of class-selective histone deacetylase inhibitors and identification of associated candidate predictive biomarkers of hepatocellular carcinoma tumor response” (J Med Chem, 2012).
